According to ChEMBL document CHEMBL2202977, “Optimization and structure-activity relationships of a series of potent inhibitors of methicillin-resistant Staphylococcus aureus (MRSA) pyruvate kinase as novel antimicrobial agents” (Bioorg Med Chem, 2012):
Values after ≈ are worked out from the molar mass of the structure shown.

Tests used:
[1] = molecular target: T1, Pyruvate kinase (Staphylococcus aureus (strain MRSA252), UniProt Q6GG09); assay: Inhibition of methicillin-resistant Staphylococcus aureus 252 pyruvate kinase by LDH assay; design: species or system Staphylococcus aureus subsp. aureus MRSA252
T1 sequence (Q6GG09 whole entry): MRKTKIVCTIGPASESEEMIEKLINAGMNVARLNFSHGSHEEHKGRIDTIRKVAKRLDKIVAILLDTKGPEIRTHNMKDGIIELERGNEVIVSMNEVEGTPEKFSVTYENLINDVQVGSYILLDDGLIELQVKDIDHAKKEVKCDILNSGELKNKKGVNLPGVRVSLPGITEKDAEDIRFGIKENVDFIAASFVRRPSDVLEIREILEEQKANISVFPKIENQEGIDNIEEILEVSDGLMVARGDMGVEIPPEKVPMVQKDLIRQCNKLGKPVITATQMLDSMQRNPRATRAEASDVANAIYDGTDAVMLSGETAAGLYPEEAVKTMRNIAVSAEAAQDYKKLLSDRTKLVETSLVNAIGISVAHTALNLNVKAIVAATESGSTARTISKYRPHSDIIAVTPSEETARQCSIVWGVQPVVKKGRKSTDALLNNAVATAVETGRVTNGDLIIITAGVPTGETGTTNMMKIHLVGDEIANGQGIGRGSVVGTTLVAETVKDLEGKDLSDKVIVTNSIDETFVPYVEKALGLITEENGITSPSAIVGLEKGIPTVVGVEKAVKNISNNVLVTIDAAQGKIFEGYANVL
How it was run: (§1)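 MRSA pyruvate kinase activity was measured by a previously described procedure. IC50 was calculated from triplicate 15-point titrations, or averaged over n such determinations. Where no IC50 was obtained, the value is % inhibition at the highest concentration tested.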

[2] = tested on: Staphylococcus aureus; assay: Antimicrobial activity against Staphylococcus aureus RN4220 after 24 hrs broth microdilution method; format: functional
How it was run: (§2)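 MIC taken as the minimum concentration giving >98% growth inhibition of the named S. aureus strain (RN4220, ATCC 25923 or ATCC 29213). Values are single determinations or averages of n determinations. Vancomycin was run as control.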

[3] = molecular target: Pyruvate kinase PKLR (Homo sapiens) (UniProt P30613); assay: Inhibition of human pyruvate kinase R at 10 uM by LDH assay
Sequence of Pyruvate kinase PKLR (Homo sapiens) (P30613 whole entry, looked up, canonical isoform): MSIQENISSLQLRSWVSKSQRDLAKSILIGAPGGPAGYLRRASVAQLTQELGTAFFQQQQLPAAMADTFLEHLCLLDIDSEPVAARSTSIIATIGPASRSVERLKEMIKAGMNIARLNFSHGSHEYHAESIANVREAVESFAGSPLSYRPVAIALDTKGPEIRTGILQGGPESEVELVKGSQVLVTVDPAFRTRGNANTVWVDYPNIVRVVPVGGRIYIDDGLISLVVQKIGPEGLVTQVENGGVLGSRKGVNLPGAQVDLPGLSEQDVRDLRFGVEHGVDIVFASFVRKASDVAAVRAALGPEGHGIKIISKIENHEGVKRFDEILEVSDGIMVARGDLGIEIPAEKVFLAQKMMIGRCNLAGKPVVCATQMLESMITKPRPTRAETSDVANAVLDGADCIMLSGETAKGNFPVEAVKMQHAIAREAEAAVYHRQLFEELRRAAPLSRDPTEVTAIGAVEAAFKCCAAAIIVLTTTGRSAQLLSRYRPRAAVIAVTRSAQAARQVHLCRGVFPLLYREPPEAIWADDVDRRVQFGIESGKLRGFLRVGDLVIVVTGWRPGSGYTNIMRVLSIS
How it was run: (§3)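 Selected compounds were tested against mammalian PK isoforms M1, M2, R and L at the highest concentration, 10 µM. Results are given as percent inhibition.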

[4] = molecular target: T2, Pyruvate kinase (Staphylococcus aureus (strain MRSA252)) (UniProt Q6GG09); assay: Inhibition of methicillin-resistant Staphylococcus aureus 252 pyruvate kinase at 10 uM by LDH assay; settings: Staphylococcus aureus subsp. aureus MRSA252; how it was run: as §1
T2 sequence (whole entry): T1 sequence (Q6GG09 whole entry)

[5] = molecular target: Pyruvate kinase PKLR (Homo sapiens) (UniProt P30613); assay: Inhibition of human pyruvate kinase L at 10 uM by LDH assay; how it was run: as §3
[6] = molecular target: Pyruvate kinase PKM (Homo sapiens) (UniProt P14618); assay: Inhibition of human pyruvate kinase M2 at 10 uM by LDH assay; how it was run: as §3
Sequence of Pyruvate kinase PKM (Homo sapiens) (P14618 2-531 limits assumed): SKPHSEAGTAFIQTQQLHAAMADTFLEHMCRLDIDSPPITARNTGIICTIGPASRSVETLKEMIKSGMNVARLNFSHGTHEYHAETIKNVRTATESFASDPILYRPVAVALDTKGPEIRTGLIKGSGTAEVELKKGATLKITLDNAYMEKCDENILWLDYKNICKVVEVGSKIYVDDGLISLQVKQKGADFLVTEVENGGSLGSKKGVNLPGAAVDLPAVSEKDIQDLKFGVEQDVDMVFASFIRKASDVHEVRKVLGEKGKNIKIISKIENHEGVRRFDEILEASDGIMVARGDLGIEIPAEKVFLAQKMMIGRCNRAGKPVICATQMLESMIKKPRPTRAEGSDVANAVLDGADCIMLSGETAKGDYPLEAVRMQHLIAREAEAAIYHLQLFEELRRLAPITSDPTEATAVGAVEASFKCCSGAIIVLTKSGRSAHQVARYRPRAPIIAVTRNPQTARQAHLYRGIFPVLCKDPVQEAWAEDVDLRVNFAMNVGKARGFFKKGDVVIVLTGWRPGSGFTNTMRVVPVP

[7] = molecular target: Pyruvate kinase PKM (Homo sapiens) (UniProt P14618); assay: Inhibition of human pyruvate kinase M1 at 10 uM by LDH assay; how it was run: as §3
[8] = tested on: Staphylococcus aureus; assay: Antimicrobial activity against Staphylococcus aureus ATCC 29213 after 24 hrs broth microdilution method; format: functional; how it was run: as §2

Compound	IC50 [1] [nM]	MIC>98 [2] [µg/mL]	inhibition [3] [%]	inhibition [4] [%]	inhibition [5] [%]	inhibition [6] [%]	inhibition [7] [%]	MIC>98 [8] [µg/mL]
CC(=NNC(=O)c1cc(Br)ccc1O)c1cc2ccc(Br)cc2n1C (mixture of isomers)	17	1	–	–	–	–	–	–
C/C(=N\NC(=O)c1cc(Br)ccc1O)c1cc2cc(Cl)ccc2[nH]1	52	>81	2.4	80.1	0.1	4.6	4.4	–
CC/C(=N\NC(=O)c1cc(Br)ccc1O)c1cc2ccccc2[nH]1	126	9.7 (≈ 25.1 µM)	4.8	99.2	3.6	-2.4	6.6	–
C/C(=N\NC(=O)c1cc2ccccc2cc1O)c1cc2c(F)c(F)c(F)cc2n1C	59	–	–	–	–	–	–	>64
CCC(=NNC(=O)c1cc(Br)ccc1O)c1cc2cc(Br)ccc2n1C (mixture of isomers)	168	–	–	–	–	–	–	2
CC(=NNC(=O)c1cc(Br)ccc1O)c1cc2cc(F)c(F)cc2n1C (mixture of isomers)	61	1.6	9	95.4	-2.4	-8.1	–	–
CC(=NNC(=O)c1cc(Br)ccc1O)c1nc2ccccc2n1C (mixture of isomers)	227	>194	7.1	–	-1.3	0.5	-3	–
C#CCOc1ccccc1C(=O)N/N=C(\C)c1cc2cc(Br)ccc2[nH]1	64	>205	24	93.2	23.1	2.5	20.2	–
COc1ccc(Br)cc1C(=O)N/N=C(\C)c1cc2ccccc2[nH]1	182	>193	31.9	83.4	27.2	16.1	29	–
C/C(=N\NC(=O)c1cc(Br)ccc1O)c1cc2cc(Br)ccc2[nH]1	49	>226	10.7	72.2	6.8	8.3	21.6	–
COc1cc(O)c(C(=O)N/N=C(\C)c2cc3ccccc3[nH]2)cc1Br	324	>161	–	–	–	–	–	–
COc1ccc(Br)cc1C(=O)O/N=C(\C)c1cc2ccccc2n1C	–	>161	–	33	–	–	–	–
CC(=NNC(=O)c1cc(I)ccc1O)c1cc2ccccc2n1C (mixture of isomers)	483	5.4	4.7	94.2	4.4	-2	-5.3	–
C/C(=N\NC(=O)c1cccc(Br)c1)c1cc2ccccc2[nH]1	8150	>178	–	–	–	–	–	–
C/C(=N\NC(=O)c1cc(I)ccc1O)c1cc2ccccc2[nH]1	151	>84	0.9	97	-1.6	-1.3	0	–
C/C(=N\NC(=O)c1ccc(Br)cc1O)c1cc2ccccc2[nH]1	1310	–	–	–	–	–	–	–
C/C(=N\NC(=O)c1cc(C(C)C)cc(C(C)C)c1O)c1cc2ccccc2[nH]1	–	–	–	40	–	–	–	–
COc1ccc2c(c1)cc(C(C)=NNC(=O)c1cc(Br)ccc1O)n2C (mixture of isomers)	794	10.4	5.5	71.3	2.8	–	-2.8	–
CC(=NNC(=O)c1cc(Br)ccc1O)c1cc2c(F)c(F)ccc2n1C (mixture of isomers)	145	2	–	–	–	–	–	–
CC(=NNC(=O)c1cc(Br)ccc1O)c1cc2cc(Cl)ccc2n1C (mixture of isomers)	228	1.3	6.9	92.3	5.7	3.7	14.8	–
C/C(=N\NC(=O)c1cc(Br)ccc1O)c1cc2c(F)c(F)ccc2[nH]1	24	41 (≈ 100 µM)	–	–	–	–	–	–
C/C(=N\NC(=O)c1cc(-c2ccccc2)ccc1O)c1cc2ccccc2[nH]1	–	–	–	20	–	–	–	–
